Measured values as given in ChEMBL document CHEMBL5678799 (Biochem J, 2009).
Active and inactive are the calls of the source. The rule behind the calls is not given here.

Key:
mTORC1 (Homo sapiens) = mTORC1 (Homo sapiens) (UniProt P42345+Q8N122+Q9BVC4); details: HEK293, dose 30.0 nM, time 30.0 min
MEF [1] = experiment: Inhibition of mTORC2 in serum starved sin1 knockout MEF cells assessed as reduction IGF1-stimulated AKT phosphorylation at Thr308 residue at 100 to 1000 nM incubated for 20 mins by immunoblot analysis; format: cell-based; details: Mus musculus, dose 100-1000 nM
Outline: (§1)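 Serum withdrawn 16 h. Inhibitor or vehicle given 30 min before stimulation with 50 ng/ml IGF-1 for 20 min. Lysed in Tris lysis buffer and immunoblotted for Akt Thr308 phosphorylation with ECL detection. Applies to HEK-293 and to wild-type, Rictor, Sin1 or mLST8 knockout MEFs. Three independent experiments.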

MEF [2] = experiment: Inhibition of mTORC2 in serum starved Rictor knockout MEF cells assessed as reduction IGF1-stimulated AKT phosphorylation at Thr308 residue at 100 to 1000 nM incubated for 20 mins by immunoblot analysis; format: cell-based; details: Mus musculus, dose 100-1000 nM
Outline: as §1

[3] = molecular target: Casein kinase I isoform delta (Homo sapiens) (UniProt P48730); experiment: (§2) Inhibition of recombinant human N-terminal GST-tagged CK1delta (1 to 415 residues) expressed in Escherichia coli assessed as remaining activity at 10 uM using RRKDLHDDEEDEAMSITA as substrate incubated for 30 mins in presence of [gamma-33P]ATP by filter binding method relative to control
Sequence of Casein kinase I isoform delta (Homo sapiens) (P48730 whole entry, looked up, the tested form may be a part, canonical isoform): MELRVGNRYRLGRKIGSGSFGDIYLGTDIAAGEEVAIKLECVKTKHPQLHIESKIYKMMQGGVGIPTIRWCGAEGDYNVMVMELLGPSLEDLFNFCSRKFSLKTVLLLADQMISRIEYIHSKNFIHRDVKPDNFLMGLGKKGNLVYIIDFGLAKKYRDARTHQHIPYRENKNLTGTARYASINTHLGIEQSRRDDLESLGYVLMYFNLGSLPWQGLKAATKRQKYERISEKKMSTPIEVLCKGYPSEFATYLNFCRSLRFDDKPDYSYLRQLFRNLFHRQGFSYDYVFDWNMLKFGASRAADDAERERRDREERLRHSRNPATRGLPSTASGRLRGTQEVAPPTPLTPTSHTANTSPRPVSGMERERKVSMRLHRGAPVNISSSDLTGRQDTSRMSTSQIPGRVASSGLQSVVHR
Outline: (§3)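 Robotic radiometric panel assay, 30 min at room temperature (21 °C), with 10 mM magnesium acetate. […] Compound at 1 or 10 µM. Residual activity expressed relative to compound-free control; triplicate average ± S.D.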

[4] = molecular target: Glycogen synthase kinase-3 beta (Homo sapiens) (UniProt P49841); experiment: Inhibition of recombinant human His6-tagged GSK3beta (2 to 420 residues) expressed in baculovirus infected Sf21 cells assessed as remaining activity at 10 uM using phospho-GS2 peptide as substrate incubated for 30 mins in presence of [gamma-33P]ATP by filter binding method relative to control
Sequence of Glycogen synthase kinase-3 beta (Homo sapiens) (P49841 whole entry, looked up, the tested form may be a part): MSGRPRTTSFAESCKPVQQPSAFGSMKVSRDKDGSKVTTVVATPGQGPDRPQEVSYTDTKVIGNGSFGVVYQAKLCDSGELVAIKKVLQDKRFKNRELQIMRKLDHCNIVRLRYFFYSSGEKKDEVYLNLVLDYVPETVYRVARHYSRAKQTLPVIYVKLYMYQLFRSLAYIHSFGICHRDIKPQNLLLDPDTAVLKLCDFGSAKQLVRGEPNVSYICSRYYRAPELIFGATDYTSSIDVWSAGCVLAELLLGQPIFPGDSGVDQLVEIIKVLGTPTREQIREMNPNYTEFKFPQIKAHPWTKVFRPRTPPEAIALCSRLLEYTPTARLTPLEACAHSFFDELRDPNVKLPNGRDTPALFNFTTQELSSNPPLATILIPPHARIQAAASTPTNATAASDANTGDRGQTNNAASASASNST
Outline: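 Radiometric kinase panel run robotically at 21 °C for 30 min, linear in time and enzyme. […] Activity expressed as percentage of control without inhibitor; triplicate determinations.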

[5] = molecular target: CDK2/Cyclin A2 (Homo sapiens) (UniProt P24941+P20248); experiment: as §2, with “CDK2 (2” for “CK1delta (1”, “298 residues)/N-terminal GST-tagged Cyclin A2 (171 to 432” for “415”, “1” for “10”, “YSPTSPSYSPTSPSYSPTSPKKK” for “RRKDLHDDEEDEAMSITA”
Outline: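 Incubations ran robotically for 30 min at room temperature (21 °C) under linear conditions. Results are percent activity remaining versus controls without compound, as the mean of triplicates ± S.D.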

[6] = molecular target: Ribosomal protein S6 kinase alpha-5 (Homo sapiens) (UniProt O75582); experiment: Inhibition of recombinant human His6-tagged MSK1 (2 to 802 residues) expressed in baculovirus infected Sf21 cells assessed as remaining activity at 10 uM using GRPRTSSFAEGKK as substrate incubated for 30 mins in presence of [gamma-33P]ATP by filter binding method relative to control
Sequence of Ribosomal protein S6 kinase alpha-5 (Homo sapiens) (O75582 whole entry, looked up, the tested form may be a part): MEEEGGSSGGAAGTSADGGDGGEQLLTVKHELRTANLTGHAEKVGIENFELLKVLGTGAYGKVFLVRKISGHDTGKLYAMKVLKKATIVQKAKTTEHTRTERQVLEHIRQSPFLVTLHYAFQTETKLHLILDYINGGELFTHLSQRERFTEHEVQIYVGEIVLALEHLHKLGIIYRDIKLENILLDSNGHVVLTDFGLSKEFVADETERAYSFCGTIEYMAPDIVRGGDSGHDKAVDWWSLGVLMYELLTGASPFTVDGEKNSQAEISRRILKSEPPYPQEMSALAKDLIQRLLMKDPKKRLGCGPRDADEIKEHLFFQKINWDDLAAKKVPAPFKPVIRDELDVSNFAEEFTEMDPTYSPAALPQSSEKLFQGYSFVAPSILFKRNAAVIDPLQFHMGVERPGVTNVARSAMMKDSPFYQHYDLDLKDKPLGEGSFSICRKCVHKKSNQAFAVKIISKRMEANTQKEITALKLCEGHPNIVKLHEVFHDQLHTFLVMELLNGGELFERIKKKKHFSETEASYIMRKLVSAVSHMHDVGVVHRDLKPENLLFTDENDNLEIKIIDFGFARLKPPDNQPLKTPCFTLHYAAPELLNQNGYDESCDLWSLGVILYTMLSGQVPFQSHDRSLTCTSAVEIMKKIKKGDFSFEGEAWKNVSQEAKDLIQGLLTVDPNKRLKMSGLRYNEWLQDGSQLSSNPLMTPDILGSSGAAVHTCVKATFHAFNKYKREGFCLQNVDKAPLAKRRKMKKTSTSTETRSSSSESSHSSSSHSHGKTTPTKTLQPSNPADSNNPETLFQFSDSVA
Outline: as §3

[7] = molecular target: Protein kinase C zeta type (Homo sapiens) (UniProt Q05513); experiment: Inhibition of recombinant human N-terminal His6-tagged PKCzeta (2 to 592 residues) expressed in baculovirus infected Sf21 cells assessed as remaining activity at 1 uM using ERMRPRKRQGSVRRV as substrate incubated for 30 mins in presence of [gamma-33P]ATP by filter binding method relative to control
Sequence of Protein kinase C zeta type (Homo sapiens) (Q05513 whole entry, the tested form may be a part): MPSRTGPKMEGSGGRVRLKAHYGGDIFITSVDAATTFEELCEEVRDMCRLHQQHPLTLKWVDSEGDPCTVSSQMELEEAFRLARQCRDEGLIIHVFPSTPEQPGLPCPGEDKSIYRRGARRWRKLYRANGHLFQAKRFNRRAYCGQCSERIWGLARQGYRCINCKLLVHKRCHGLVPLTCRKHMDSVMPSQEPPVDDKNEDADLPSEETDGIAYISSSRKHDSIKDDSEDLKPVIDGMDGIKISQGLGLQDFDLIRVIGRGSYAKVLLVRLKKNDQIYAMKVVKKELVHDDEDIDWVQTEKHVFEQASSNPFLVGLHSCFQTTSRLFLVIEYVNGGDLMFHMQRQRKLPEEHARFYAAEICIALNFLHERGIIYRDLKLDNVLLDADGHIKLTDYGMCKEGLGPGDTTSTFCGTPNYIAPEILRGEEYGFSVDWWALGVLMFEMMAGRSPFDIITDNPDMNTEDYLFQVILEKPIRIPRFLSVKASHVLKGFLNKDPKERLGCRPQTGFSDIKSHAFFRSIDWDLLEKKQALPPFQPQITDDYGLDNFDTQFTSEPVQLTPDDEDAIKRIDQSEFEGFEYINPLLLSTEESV

[8] = molecular target: MAP kinase-interacting serine/threonine-protein kinase 2 (Homo sapiens) (UniProt Q9HBH9); experiment: Inhibition of recombinant human N-terminal GST/C-terminal His6-tagged MNK2alpha (2 to 465 residues) expressed in Escherichia coli assessed as remaining activity at 10 uM using eIF4E as substrate incubated for 30 mins in presence of [gamma-33P]ATP by filter binding method relative to control
[9] = molecular target: Casein kinase I isoform delta (Homo sapiens) (UniProt P48730); experiment: Inhibition of recombinant human N-terminal GST-tagged CK1delta (1 to 415 residues) expressed in Escherichia coli assessed as remaining activity at 1 uM using RRKDLHDDEEDEAMSITA as substrate incubated for 30 mins in presence of [gamma-33P]ATP by filter binding method relative to control
Outline: as §3

[10] = molecular target: Phosphatidylinositol 3-kinase catalytic subunit type 3 (Homo sapiens) (UniProt Q8NEB9); experiment: Inhibition of VPS34 (unknown origin) assessed as remaining activity at 10 uM using phosphatidylinositol as substrate incubated for 60 mins in presence of ATP relative to control
Sequence of Phosphatidylinositol 3-kinase catalytic subunit type 3 (Homo sapiens) (Q8NEB9 whole entry, the tested form may be a part): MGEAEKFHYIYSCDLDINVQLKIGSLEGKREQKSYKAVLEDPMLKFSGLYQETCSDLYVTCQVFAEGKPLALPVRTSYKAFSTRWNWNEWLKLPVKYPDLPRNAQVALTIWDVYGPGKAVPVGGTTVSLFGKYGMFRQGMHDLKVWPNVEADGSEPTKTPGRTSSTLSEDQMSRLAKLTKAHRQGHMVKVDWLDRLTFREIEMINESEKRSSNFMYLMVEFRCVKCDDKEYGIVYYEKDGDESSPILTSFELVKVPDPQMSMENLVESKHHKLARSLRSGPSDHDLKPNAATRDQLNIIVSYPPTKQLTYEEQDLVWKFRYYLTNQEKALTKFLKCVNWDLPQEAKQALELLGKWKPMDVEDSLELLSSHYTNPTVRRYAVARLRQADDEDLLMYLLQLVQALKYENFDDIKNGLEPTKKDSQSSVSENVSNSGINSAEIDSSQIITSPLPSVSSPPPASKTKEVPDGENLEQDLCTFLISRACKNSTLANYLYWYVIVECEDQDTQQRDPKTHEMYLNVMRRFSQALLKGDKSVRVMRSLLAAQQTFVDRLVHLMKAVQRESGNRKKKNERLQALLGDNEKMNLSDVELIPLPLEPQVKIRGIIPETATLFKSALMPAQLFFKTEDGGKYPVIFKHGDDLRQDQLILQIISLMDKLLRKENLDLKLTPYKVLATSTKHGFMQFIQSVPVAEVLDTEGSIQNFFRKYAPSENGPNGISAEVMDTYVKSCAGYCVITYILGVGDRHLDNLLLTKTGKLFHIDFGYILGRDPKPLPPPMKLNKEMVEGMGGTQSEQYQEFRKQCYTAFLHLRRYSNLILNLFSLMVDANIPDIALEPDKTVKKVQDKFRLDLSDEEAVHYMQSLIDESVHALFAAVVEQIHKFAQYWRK

[11] = molecular target: Serine/threonine-protein kinase D1 (Homo sapiens) (UniProt Q15139); experiment: Inhibition of recombinant human N-terminal His6-tagged PKD1 (2 to 912 residues) expressed in baculovirus infected Sf21 cells assessed as remaining activity at 10 uM using KKLNRTLSVA as substrate incubated for 30 mins in presence of [gamma-33P]ATP by filter binding method relative to control
Sequence of Serine/threonine-protein kinase D1 (Homo sapiens) (Q15139 whole entry, looked up, the tested form may be a part): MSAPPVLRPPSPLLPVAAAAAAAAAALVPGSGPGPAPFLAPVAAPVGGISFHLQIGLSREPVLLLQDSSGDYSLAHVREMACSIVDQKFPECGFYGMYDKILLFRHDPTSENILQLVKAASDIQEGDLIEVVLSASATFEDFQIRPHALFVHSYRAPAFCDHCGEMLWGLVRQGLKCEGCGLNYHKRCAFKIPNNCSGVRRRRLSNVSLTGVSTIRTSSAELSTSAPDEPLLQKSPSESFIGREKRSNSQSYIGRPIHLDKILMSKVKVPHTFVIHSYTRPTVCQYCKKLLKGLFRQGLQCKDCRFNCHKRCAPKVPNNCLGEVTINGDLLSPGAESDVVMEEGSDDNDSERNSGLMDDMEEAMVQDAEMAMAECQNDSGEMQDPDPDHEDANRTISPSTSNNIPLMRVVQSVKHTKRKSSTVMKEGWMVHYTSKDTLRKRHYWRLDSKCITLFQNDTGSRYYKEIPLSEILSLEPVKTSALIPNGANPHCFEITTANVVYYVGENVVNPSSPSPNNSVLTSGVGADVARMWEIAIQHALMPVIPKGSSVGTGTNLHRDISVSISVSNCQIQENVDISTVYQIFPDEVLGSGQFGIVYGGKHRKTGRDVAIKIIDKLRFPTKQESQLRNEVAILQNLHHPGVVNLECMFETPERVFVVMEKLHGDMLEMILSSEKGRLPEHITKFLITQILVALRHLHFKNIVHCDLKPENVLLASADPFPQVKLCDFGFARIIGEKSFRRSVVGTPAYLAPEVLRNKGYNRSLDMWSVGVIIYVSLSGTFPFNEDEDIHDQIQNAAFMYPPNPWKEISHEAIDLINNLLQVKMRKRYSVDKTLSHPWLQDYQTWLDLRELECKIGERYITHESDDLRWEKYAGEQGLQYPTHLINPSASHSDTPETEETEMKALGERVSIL

[12] = molecular target: Casein kinase II subunit alpha (Homo sapiens) (UniProt P68400); experiment: Inhibition of recombinant human N-terminal His6-tagged CK2alpha1 (2 to 391 residues) expressed in Escherichia coli assessed as remaining activity at 1 uM using RRRDDDSDDD as substrate incubated for 30 mins in presence of [gamma-33P]ATP by filter binding method relative to control
Outline: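 Radiometric panel assay run robotically at 21 °C for 30 min, linear in time and enzyme. […] Activity is expressed as percentage of the compound-omitted control, averaged from triplicates ± S.D.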

[13] = molecular target: Protein kinase C alpha type (Homo sapiens) (UniProt P17252); experiment: Inhibition of recombinant human N-terminal His6-tagged PKCalpha (1 to 672 residues) expressed in baculovirus infected Sf21 cells assessed as remaining activity at 1 uM using Histone H1 as substrate incubated for 30 mins in presence of [gamma-33P]ATP by filter binding method relative to control
mTORC2 (Homo sapiens) = mTORC2 (Homo sapiens) (UniProt P42345+Q6R327+Q9BVC4+Q9BPZ7); details: HEK293, dose 30-1000 nM, time 30.0 min
[14] = molecular target: Sphingosine kinase 2 (Homo sapiens) (UniProt Q9NRA0); experiment: Inhibition of SPHK2 (unknown origin) assessed as remaining activity at 10 uM using sphingosine as substrate incubated for 30 mins in presence of ATP relative to control
Sequence of Sphingosine kinase 2 (Homo sapiens) (Q9NRA0 whole entry): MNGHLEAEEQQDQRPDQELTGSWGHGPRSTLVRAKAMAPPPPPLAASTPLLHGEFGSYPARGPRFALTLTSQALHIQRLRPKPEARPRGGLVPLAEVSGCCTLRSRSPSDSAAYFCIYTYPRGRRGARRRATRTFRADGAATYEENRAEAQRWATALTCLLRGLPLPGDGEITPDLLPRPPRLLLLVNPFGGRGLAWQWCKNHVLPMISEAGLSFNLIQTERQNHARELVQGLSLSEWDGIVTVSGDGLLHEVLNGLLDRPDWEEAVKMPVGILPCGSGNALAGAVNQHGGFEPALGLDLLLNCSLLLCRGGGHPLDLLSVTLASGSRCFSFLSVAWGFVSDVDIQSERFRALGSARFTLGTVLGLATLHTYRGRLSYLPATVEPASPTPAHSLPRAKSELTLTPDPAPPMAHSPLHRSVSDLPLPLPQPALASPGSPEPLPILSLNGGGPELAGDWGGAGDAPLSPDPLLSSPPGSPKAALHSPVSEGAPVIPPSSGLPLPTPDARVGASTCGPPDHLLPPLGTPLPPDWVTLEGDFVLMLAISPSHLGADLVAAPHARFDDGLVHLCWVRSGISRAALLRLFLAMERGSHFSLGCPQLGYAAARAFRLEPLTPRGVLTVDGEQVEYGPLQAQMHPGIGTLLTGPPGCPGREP
Outline: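 SPHK2 reaction: 10 μM sphingosine, 1 μM ATP, 50 mM Tris/HCl pH 7.5, 200 mM KCl, 5 mM MgCl2, 1 mM EGTA, 1 mM DTT, 30 min at room temperature. Kinase-Glo Plus luminescence read-out. Percentage of control activity, triplicate.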

[15] = molecular target: Mitogen-activated protein kinase 14 (Homo sapiens) (UniProt Q16539); experiment: Inhibition of recombinant human N-terminal GST-tagged P38alpha (1 to 360 residues) expressed in Escherichia coli assessed as remaining activity at 10 uM using MBP as substrate incubated for 30 mins in presence of [gamma-33P]ATP by filter binding method relative to control
Sequence of Mitogen-activated protein kinase 14 (Homo sapiens) (Q16539 whole entry, the tested form may be a part): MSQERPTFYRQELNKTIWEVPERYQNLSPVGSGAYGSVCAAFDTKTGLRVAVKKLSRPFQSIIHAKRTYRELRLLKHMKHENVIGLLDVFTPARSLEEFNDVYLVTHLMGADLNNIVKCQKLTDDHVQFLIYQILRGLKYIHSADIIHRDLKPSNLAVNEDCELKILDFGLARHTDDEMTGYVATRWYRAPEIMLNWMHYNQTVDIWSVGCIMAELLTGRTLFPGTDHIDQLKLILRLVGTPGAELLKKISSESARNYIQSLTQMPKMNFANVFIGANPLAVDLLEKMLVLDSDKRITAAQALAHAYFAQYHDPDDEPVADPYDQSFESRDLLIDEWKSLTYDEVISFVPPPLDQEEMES
Outline: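 Incubation was 30 min at room temperature (21 °C) under conditions linear with time and enzyme amount. Activity is reported as percent of control lacking compound, triplicate mean ± S.D.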

With `COc1ccc(-c2ccc3c(N4CCOCC4)nc(N4C[C@@H](C)O[C@@H](C)C4)nc3n2)cc1CO` [Ku-0063794] the inhibition (mTORC1 (Homo sapiens)) was “Active”, the inhibition (MEF [1]) was “Active” and the inhibition (MEF [2]) was “Active”. For the same compound, the Activity [3] was 109%, the Activity [4] was 91% and the Activity [5] was 89%. For the same compound, the Activity [6] was 117%, the Activity [7] was 87% and the Activity [8] was 92%. For the same compound, the Activity [9] was 112%, the Activity [10] was 93% and the Activity [11] was 101%. The Activity [12] was 104%, the Activity [13] was 106% and the inhibition (mTORC2 (Homo sapiens)) was “Active”. The Activity [14] was 116% and the Activity [15] was 96%.
